This is an account of results in ChEMBL document CHEMBL1145187.

Each structure is given as a SMILES string.

For test [1], the target named is T1, Estrogen receptor (Homo sapiens) (UniProt P03372).
T1 sequence (whole entry): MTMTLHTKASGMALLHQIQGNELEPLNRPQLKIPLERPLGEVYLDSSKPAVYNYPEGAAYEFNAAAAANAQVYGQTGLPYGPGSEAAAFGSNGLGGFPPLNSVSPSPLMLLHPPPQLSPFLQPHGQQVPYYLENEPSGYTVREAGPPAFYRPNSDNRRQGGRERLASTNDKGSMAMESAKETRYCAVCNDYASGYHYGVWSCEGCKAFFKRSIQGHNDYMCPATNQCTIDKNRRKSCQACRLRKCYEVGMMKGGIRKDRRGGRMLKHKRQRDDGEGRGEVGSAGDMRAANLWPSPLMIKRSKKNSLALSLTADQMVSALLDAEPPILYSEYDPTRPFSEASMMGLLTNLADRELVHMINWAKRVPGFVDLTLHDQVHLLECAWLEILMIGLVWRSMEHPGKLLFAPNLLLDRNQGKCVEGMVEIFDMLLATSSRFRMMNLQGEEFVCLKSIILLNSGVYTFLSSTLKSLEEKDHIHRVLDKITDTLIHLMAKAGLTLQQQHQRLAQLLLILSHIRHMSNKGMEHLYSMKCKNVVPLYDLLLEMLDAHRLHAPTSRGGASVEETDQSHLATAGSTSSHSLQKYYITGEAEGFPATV
Kind of test: Relative binding affinity for human estrogen receptor alpha.

The target in test [2] is Estrogen receptor beta (Homo sapiens) (UniProt Q92731). The experiment in a line: Transcriptional efficacy against human estrogen receptor beta at 10e-6 M. Format: functional. A digest of the protocol:
(§1)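 HEC-1 cells were grown in phenol-red MEM with 5% calf serum and 5% fetal calf serum, then plated in phenol-red-free improved MEM with 5% charcoal dextran-treated calf serum. They were lipofectin-transfected for 5 h at 37 °C with ERβ expression vector, 2ERE-pS2-Luc and pCMV β-galactosidase. Ligand was then added for 24 h.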

Test [3] has the same target. Kind of test: Transcriptional efficacy against human estrogen receptor beta at 10e-8 M. The test is classed as functional. In short, it runs like this: as §1

Chain of Estrogen receptor beta (Homo sapiens) (Q92731 whole entry): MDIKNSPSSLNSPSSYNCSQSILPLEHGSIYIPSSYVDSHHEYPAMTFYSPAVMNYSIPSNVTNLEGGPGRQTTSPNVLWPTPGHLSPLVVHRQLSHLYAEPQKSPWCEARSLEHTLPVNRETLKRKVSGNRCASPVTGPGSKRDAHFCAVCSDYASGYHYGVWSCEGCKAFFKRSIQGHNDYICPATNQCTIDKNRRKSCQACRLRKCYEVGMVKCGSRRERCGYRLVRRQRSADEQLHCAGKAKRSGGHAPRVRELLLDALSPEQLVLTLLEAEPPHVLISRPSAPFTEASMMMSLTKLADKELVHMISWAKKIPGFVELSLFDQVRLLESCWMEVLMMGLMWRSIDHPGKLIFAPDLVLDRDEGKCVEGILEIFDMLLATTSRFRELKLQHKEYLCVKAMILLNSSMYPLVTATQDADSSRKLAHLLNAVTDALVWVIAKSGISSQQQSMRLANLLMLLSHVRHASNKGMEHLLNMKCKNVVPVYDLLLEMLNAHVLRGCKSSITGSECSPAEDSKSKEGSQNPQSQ

For the compound `Cc1c2cc(O)ccc2nn1-c1ccc(O)cc1`, the Relative binding affinity in test [1] was 0.03. The values for the Efficacy in test [2] and in test [3] were 87% and 57%, respectively.

The compound `Oc1ccc(-n2cc3ccc(O)c(Br)c3n2)cc1` came in with a Relative binding affinity in test [1] of 0.02. The Efficacy in test [2] is 29%; in test [3], 1.4%.

Regarding `Oc1ccc2nn(-c3ccccc3)cc2c1`, the Relative binding affinity in test [1] is less than 0.004.

Take `Oc1ccc(-n2nc3ccc(O)cc3c2I)cc1`: in test [1], the Relative binding affinity came out at 0.17. Also, the Efficacy is 58% in test [2] and 85% in test [3].

In test [1], `Oc1ccc(-n2nc3ccc(O)cc3c2Br)cc1` had a Relative binding affinity of 0.18. In addition, the Efficacy in test [2] was 67%; in test [3], 66%.

The compound `Oc1ccc2nn(-c3ccccc3)c(Cl)c2c1` gave a Relative binding affinity in test [1] of 0.014.

The compound `Oc1ccc2nn(-c3ccc(O)c(Cl)c3)c(Cl)c2c1` gave a Relative binding affinity in test [1] of 0.023.

Compound `Oc1ccc(-n2cc3ccccc3n2)cc1` displayed a Relative binding affinity in test [1] of 0.02.

For `Oc1ccc(-n2cc3cc(O)ccc3n2)cc1`, in test [1], the Relative binding affinity is 0.049. Besides, the Efficacy turned out to be 90% in test [2] and 47% in test [3].

In test [1], `CCc1c2cc(O)ccc2nn1-c1ccc(O)cc1` yielded a Relative binding affinity of 0.08. Moreover, the Efficacy in test [2] turned out to be 100%; in test [3] it was 63%.

As to `CC(C)c1c2cc(O)ccc2nn1-c1ccc(O)cc1`, the Relative binding affinity in test [1] turned out to be 0.14.

Turning to `C=CCc1c2cc(O)ccc2nn1-c1ccc(O)cc1`, in test [1], the Relative binding affinity is 0.06.

On to `Oc1ccc(-n2nc3c(Cl)c(O)ccc3c2Cl)cc1`, for which the Relative binding affinity in test [1] was 0.07.

Consider `Oc1ccc2nn(-c3ccc(O)c(Cl)c3)cc2c1`, for which the Relative binding affinity in test [1] came to 0.07.

Compound `Oc1ccc(-n2nc3cc(O)ccc3c2Cl)cc1` came in with a Relative binding affinity in test [1] of 0.08.

As for `Oc1ccc(-n2nc3ccc(O)cc3c2-c2ccccc2)cc1`, the Relative binding affinity in test [1] amounted to 0.04. The Efficacy in test [2] was found to be 28%; in test [3], 11%.

On to `N#Cc1c2cc(O)ccc2nn1-c1ccc(O)cc1`, for which the Relative binding affinity in test [1] was found to be 1.4. The Efficacy in test [2] was 56%; in test [3], 82%.

For `Oc1ccc(-n2nc3ccc(O)cc3c2C(F)(F)F)cc1`, in test [1], the Relative binding affinity was determined as 3.9. Also, the Efficacy in test [2] is 74%; in test [3] it was 78%.

Regarding `Oc1ccc(-n2nc3ccc(O)cc3c2Cl)cc1`, the Relative binding affinity in test [1] worked out at 0.3. The Efficacy in test [2] came out at 89%; in test [3], 88%.

Take `Oc1ccc(-n2cc3ccc(O)cc3n2)cc1`: the Relative binding affinity in test [1] amounted to 0.008. The Efficacy in test [2] amounted to 75%; in test [3] it was 1.7%.

In the case of `Oc1ccc(-n2nc3ccccc3c2Cl)cc1`, the Relative binding affinity in test [1] worked out at 0.03.

In turn, `CCCc1c2cc(O)ccc2nn1-c1ccc(O)cc1` showed a Relative binding affinity in test [1] of 0.04.
